Measured values as given in ChEMBL document CHEMBL3421623 (J Med Chem, 2015).

Assays:
Estrogen receptor beta [1] = molecular target: T1, Estrogen receptor beta (Homo sapiens, UniProt Q92731); experiment: Displacement of fluorescein-labeled ES2 from human recombinant ERbeta receptor after 2 hrs by fluorescence polarization assay
How it was run: (§1)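 Fluorescence polarization competition. Compound in methanol or DMSO mixed with ES2 screening buffer (100 mM potassium phosphate, 100 μg/mL BGG, 0.02% NaN₃). Preformed complex added to final 9 nM ES2 with 30 nM ER-α or 20 nM ER-β. Polarization expressed as % of vehicle control; EC50 from one-site competition fit.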

Aromatase = molecular target: T2, Aromatase (Homo sapiens, UniProt P11511); experiment: Inhibition of human recombinant aromatase using 7-methoxy-trifluoromethylcoumarin as substrate assessed as formation of fluorescent metabolite after 30 mins by fluorescence assay; conditions: for inhibition (INH): human, 0.5 h
T2 sequence (P11511 whole entry): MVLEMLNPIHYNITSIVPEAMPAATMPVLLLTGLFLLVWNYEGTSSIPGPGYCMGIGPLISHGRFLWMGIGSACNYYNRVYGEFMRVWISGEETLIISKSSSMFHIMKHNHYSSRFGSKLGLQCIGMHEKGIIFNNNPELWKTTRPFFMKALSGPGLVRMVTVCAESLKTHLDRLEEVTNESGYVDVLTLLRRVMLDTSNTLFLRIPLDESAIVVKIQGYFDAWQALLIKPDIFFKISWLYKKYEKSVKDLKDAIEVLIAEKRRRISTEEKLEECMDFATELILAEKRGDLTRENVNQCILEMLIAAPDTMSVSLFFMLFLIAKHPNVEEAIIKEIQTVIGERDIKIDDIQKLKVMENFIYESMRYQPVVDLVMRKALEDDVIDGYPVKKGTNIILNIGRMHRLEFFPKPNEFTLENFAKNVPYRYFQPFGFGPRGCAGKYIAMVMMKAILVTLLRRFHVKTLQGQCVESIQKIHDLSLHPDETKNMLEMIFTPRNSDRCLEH
How it was run: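 Recombinant human CYP19 with MFC substrate, converted to fluorescent HFC, in 0.1 M potassium phosphate pH 7.4. NADPH-regenerating mix (NADP⁺, MgCl₂, glucose-6-phosphate, G6PDH); compound prewarmed 10 min at 37 °C, then 30 min reaction stopped with Tris base in acetonitrile. Activity as % of vehicle control; IC50 from one-site competition fit; Ki from Lineweaver–Burk data by nonlinear regression.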

Estrogen receptor = molecular target: T3, Estrogen receptor (Homo sapiens, UniProt P03372); experiment: Displacement of fluorescein-labeled ES2 from human recombinant ERalpha receptor after 2 hrs by fluorescence polarization assay; how it was run: as §1
T3 sequence (P03372 whole entry): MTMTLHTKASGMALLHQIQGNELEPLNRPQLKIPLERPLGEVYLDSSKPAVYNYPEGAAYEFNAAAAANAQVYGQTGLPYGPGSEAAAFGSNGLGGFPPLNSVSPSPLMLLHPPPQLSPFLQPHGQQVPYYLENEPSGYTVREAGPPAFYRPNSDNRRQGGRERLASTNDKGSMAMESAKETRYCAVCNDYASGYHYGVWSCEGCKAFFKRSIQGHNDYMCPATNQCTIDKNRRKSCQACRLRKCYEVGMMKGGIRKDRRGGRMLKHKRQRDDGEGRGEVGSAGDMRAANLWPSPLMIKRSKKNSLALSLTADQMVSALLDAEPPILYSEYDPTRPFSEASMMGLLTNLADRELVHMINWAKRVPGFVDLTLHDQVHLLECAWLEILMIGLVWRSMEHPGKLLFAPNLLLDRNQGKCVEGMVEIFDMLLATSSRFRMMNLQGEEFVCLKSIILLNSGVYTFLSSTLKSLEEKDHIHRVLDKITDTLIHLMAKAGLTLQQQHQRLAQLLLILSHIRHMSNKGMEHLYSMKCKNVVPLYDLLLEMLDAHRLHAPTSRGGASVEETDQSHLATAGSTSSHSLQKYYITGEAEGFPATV

[2] = molecular target: T4, Estrogen receptor (Homo sapiens) (UniProt P03372); experiment: Antiestrogenic effect at estrogen receptor in human MCF7 cells assessed as inhibition of E2-induced progesterone receptor mRNA expression at 1000 nM after 24 hrs by real time quantitative PCR; type: cell-based; parameters: scale not given: the % may be the effect or the level left
T4 sequence (whole entry): T3 sequence (P03372 whole entry)
How it was run: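 MCF-7 cells (10⁵/well) grown in MEM + 10% FBS at 37 °C, 5% CO₂, then preconditioned 72 h in charcoal-stripped FBS. Treated 24 h with 1 μM compound or vehicle (0.1% methanol) plus 10 nM E2 in MEM/10% charcoal-stripped FBS. PGR mRNA extracted after genomic DNA removal and quantified by qPCR (40 cycles, Ct). Reported as % of E2-alone expression (100%); 1 μM endoxifen as positive control.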

[3] = molecular target: T4, Estrogen receptor (Homo sapiens); experiment: Displacement of fluorescein-labeled ES2 from human recombinant ERalpha receptor at 100000 nM after 2 hrs by fluorescence polarization assay
How it was run: (§2)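 Same ES2 fluorescence polarization setup: 9 nM ES2 with 30 nM ER-α or 20 nM ER-β, in phosphate/BGG buffer, 2 h in the dark. Each compound tested at a single 100000 nM and reported as percent ER competition versus vehicle control. Compounds were E/Z isomer mixtures (mostly 1:1). Mean of at least three experiments.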

Estrogen receptor beta [4] = molecular target: T1, Estrogen receptor beta; experiment: Displacement of fluorescein-labeled ES2 from human recombinant ERbeta receptor at 100000 nM after 2 hrs by fluorescence polarization assay; how it was run: as §2
Cytochrome P450 1A2 = molecular target: T5, Cytochrome P450 1A2 (Homo sapiens, UniProt P05177); experiment: Inhibition of human recombinant CYP1A2 assessed as metabolism of 3-cyano-7-ethoxycoumarin after 30 mins by fluorescence assay; type: ADME
T5 sequence (P05177 whole entry): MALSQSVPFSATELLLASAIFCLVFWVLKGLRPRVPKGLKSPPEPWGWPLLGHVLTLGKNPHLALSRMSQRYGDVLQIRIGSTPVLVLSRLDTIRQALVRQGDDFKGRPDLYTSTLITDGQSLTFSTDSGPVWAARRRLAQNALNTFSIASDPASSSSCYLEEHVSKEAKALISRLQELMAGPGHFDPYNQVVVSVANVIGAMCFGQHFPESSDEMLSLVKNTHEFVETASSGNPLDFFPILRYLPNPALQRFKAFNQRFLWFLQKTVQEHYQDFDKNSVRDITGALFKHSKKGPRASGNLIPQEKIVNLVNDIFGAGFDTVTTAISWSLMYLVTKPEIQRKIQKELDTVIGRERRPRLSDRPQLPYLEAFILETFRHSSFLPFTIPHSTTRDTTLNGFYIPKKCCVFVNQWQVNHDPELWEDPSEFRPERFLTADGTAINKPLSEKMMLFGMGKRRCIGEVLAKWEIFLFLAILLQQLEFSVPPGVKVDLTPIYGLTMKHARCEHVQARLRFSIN

Cytochrome P450 3A5 = Cytochrome P450 3A5 (Homo sapiens, UniProt P20815); experiment: Inhibition of human recombinant CYP3A5 assessed as metabolism of 7-benzyloxy-4-trifluoromethylcoumarin to HFC after 30 mins by fluorescence assay; type: ADME
Cytochrome P450 3A4 = Cytochrome P450 3A4 (Homo sapiens, UniProt P08684); experiment: Inhibition of human recombinant CYP3A4 assessed as metabolism of 7-benzyloxy-4-trifluoromethylcoumarin to HFC after 30 mins by fluorescence assay; type: ADME
Cytochrome P450 2D6 = Cytochrome P450 2D6 (Homo sapiens, UniProt P10635); experiment: Inhibition of human recombinant CYP2D6 after 30 mins by fluorescence assay; type: ADME
Cytochrome P450 2A6 = molecular target: T6, Cytochrome P450 2A6 (Homo sapiens, UniProt P11509); experiment: Inhibition of human recombinant CYP2A6 assessed as metabolism of coumarin to 7-hydroxycoumarin after 30 mins by fluorescence assay; type: ADME
T6 sequence (P11509 whole entry): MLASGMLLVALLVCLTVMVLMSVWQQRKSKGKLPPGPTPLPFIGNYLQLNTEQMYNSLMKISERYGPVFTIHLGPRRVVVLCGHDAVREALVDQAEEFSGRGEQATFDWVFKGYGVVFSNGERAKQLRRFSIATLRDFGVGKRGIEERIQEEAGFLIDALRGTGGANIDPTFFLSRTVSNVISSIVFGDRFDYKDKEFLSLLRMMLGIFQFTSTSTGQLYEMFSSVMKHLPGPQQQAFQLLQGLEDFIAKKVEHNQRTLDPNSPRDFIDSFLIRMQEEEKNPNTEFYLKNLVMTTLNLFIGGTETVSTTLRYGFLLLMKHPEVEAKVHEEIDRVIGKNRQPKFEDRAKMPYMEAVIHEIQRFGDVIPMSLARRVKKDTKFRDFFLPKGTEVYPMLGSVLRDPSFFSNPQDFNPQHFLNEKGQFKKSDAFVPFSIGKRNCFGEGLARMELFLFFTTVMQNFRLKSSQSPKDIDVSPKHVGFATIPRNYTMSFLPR

T1 sequence (Q92731 whole entry): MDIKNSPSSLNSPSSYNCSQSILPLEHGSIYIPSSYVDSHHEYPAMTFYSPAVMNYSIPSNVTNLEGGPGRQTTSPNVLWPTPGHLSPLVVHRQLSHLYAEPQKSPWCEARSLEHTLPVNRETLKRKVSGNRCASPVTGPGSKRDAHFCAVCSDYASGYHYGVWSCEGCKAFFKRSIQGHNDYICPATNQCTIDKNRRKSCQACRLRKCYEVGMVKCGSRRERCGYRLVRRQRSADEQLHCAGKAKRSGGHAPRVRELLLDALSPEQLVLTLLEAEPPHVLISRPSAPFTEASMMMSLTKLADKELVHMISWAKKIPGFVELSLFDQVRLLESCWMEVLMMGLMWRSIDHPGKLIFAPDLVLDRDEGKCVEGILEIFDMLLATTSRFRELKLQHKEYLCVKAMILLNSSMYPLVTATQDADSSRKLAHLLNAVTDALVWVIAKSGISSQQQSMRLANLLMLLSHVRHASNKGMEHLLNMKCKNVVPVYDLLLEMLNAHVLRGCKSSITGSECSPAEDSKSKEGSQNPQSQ
Sequence of Cytochrome P450 2D6 (P10635 whole entry): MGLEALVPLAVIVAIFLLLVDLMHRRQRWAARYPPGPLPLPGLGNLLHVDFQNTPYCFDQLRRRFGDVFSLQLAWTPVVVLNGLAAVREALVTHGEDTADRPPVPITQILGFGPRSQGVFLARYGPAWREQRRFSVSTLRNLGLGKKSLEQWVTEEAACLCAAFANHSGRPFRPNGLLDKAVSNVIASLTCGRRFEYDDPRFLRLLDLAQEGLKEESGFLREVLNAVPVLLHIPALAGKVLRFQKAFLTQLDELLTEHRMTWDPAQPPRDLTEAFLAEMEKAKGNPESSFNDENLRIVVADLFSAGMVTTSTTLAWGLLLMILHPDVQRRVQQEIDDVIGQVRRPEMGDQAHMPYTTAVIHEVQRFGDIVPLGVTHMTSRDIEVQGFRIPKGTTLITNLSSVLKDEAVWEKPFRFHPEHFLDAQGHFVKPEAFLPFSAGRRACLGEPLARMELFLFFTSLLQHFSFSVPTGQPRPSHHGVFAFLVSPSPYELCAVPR
Sequence of Cytochrome P450 3A4 (P08684 whole entry): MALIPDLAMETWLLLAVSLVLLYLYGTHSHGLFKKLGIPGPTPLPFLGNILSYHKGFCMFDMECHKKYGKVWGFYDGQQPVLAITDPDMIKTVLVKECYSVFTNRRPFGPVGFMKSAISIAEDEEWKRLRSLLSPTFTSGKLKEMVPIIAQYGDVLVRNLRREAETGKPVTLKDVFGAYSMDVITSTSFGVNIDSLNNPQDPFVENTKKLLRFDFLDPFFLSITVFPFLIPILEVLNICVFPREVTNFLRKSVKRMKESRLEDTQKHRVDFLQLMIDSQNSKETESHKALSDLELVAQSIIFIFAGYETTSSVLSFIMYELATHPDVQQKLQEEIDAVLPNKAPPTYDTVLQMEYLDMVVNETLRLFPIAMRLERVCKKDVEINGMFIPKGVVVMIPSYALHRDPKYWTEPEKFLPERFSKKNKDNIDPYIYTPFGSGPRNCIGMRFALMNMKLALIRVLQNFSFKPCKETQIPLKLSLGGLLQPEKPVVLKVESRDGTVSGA
Sequence of Cytochrome P450 3A5 (P20815 whole entry): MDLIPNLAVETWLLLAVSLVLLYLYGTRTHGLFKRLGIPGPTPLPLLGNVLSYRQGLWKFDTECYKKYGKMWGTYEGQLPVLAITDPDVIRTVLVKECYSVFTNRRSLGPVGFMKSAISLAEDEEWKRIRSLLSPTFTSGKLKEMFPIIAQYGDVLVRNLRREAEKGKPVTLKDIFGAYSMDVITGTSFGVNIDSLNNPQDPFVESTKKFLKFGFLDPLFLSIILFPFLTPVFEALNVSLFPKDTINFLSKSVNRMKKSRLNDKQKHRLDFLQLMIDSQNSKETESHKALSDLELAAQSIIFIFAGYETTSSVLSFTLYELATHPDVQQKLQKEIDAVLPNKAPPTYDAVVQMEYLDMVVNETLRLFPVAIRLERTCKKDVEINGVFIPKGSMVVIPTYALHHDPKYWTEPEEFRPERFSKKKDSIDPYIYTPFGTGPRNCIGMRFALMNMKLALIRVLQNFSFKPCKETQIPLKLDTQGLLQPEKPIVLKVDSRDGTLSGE

| SMILES | EC50 (Estrogen receptor beta [1]) | IC50 (Aromatase) | EC50 (Estrogen receptor) | Activity [2] | Activity [3] | Activity (Estrogen receptor beta [4]) | also measured |
| --- | --- | --- | --- | --- | --- | --- | --- |
| NCCOc1ccc(/C(=C(\CCCl)c2ccccc2)c2ccc(O)cc2)cc1 (mixture of isomers) | 52 nM | 143 nM | 265 nM | – | – | – | – |
| NCCOc1ccc(/C(=C/c2ccccc2)c2ccc(O)cc2)cc1 (mixture of isomers) | 19.5 nM | 6290 nM | 1050 nM | – | – | – | – |
| NCCOc1ccc(C(=C(c2ccccc2)c2ccccc2)c2ccc(O)cc2)cc1 | 478 nM | 1930 nM | 653 nM | – | – | – | – |
| NCCOc1ccc(/C(=C(\Cn2cnnc2)c2ccccc2)c2ccc(O)cc2)cc1 | 57.5 nM | 699 nM | 176 nM | 44% | – | – | – |
| CCC(CC)=C(c1ccc(O)cc1)c1ccc(OCCN)cc1 | 202 nM | 1320 nM | 277 nM | – | – | – | – |
| NCCOc1ccc(/C(=C(\Cn2ccnc2)c2ccccc2)c2ccc(O)cc2)cc1 (mixture of isomers) | – | 16.9 nM | – | – | 59% | 74% | – |
| CC/C(=C(/c1ccc(O)cc1)c1ccc(CCCN)cc1)c1ccc(O)cc1 (mixture of isomers) | 293 nM | 491 nM | 1920 nM | 6% | – | – | – |
| CC/C(=C(/c1ccc(O)cc1)c1ccc(OCC(=O)O)cc1)c1ccccc1 (mixture of isomers) | – | 3680 nM | – | – | 55% | 57% | – |
| CC/C(=C(/c1ccccc1)c1ccc(OCCN)cc1)c1ccccc1 (mixture of isomers) | – | 913 nM | – | – | 0% | 0% | – |
| NCCOc1ccc(/C(=C(\Cn2cncn2)c2ccccc2)c2ccc(O)cc2)cc1 (mixture of isomers) | 519 nM | 174 nM | 290 nM | 47% | – | – | – |
| CC/C(=C(/c1ccc(O)cc1)c1ccc(OCCN)cc1)c1ccc(F)cc1 (mixture of isomers) | 49.2 nM | 1020 nM | 87.8 nM | 42% | – | – | – |
| N#CC/C(=C(/c1ccc(O)cc1)c1ccc(OCCN)cc1)c1ccccc1 (mixture of isomers) | – | 48.9 nM | – | – | 48% | 64% | – |
| CC/C(=C(/c1ccc(O)cc1)c1ccc(CCCN)cc1)c1ccccc1 (mixture of isomers) | 13.3 nM | 7340 nM | 27.1 nM | 16% | – | – | – |
| CC/C(=C(/c1ccc(O)cc1)c1ccc(OCCCN)cc1)c1ccccc1 (mixture of isomers) | 21.3 nM | 1240 nM | 21.3 nM | 33% | – | – | – |
| C/C(=C(/c1ccc(O)cc1)c1ccc(OCCN)cc1)c1ccccc1 (mixture of isomers) | 27.8 nM | 337 nM | 675 nM | – | – | – | – |
| CC/C(=C(/c1ccc(O)cc1)c1ccc(OCCN)cc1)c1ccccc1 (mixture of isomers) | – | – | – | 32% | – | – | IC50 (Cytochrome P450 1A2): 207 nM; IC50 (Cytochrome P450 3A5): 723 nM; Ki (Cytochrome P450 3A5): 829 nM; IC50 (Cytochrome P450 3A4): 285 nM; Ki (Cytochrome P450 3A4): 375 nM; Ki (Cytochrome P450 2D6): Not Active; inhibition (INH) (Cytochrome P450 2D6; human, recombinant enzyme, 0.5 h): Not Active; IC50 (Cytochrome P450 2A6): 6.37 µM; Ki (Cytochrome P450 2A6): 2180 nM |
| CC/C(=C(/c1ccc(O)cc1)c1ccc(OCCCl)cc1)c1ccccc1 (mixture of isomers) | – | – | – | – | 62% | 40% | inhibition (INH) (Aromatase): 27% |
| NCCOc1ccc(/C(=C2\CCc3ccccc32)c2ccc(O)cc2)cc1 (mixture of isomers) | 1350 nM | 493 nM | 3180 nM | – | – | – | – |
| NCCOc1ccc(/C(=C(/Cn2cnnc2)c2ccccc2)c2ccc(O)cc2)cc1 | 47.7 nM | 715 nM | 56.5 nM | 47% | – | – | – |
| CC/C(=C(/c1ccc(N)cc1)c1ccc(OCCN)cc1)c1ccc(O)cc1 (mixture of isomers) | 49.9 nM | 48.1 nM | 144 nM | – | – | – | – |
| CCC/C(=C(/c1ccc(O)cc1)c1ccc(OCCN)cc1)c1ccccc1 (mixture of isomers) | 36.5 nM | 261 nM | 384 nM | – | – | – | – |
| CC/C(=C(/c1ccc(N)cc1)c1ccc(OCCN)cc1)c1ccccc1 (mixture of isomers) | 182 nM | 53.1 nM | 274 nM | – | – | – | – |
| CC(C)/C(=C(/c1ccc(O)cc1)c1ccc(OCCN)cc1)c1ccccc1 (mixture of isomers) | – | 328 nM | – | – | 54% | 68% | – |
| CC/C(=C(/c1ccc(O)cc1)c1ccc(OCCO)cc1)c1ccccc1 (mixture of isomers) | – | 30500 nM | – | – | 62% | 56% | – |
| CC/C(=C(/c1ccc(O)cc1)c1ccc(OCCBr)cc1)c1ccccc1 (mixture of isomers) | – | – | – | – | 60% | 60% | inhibition (INH) (Aromatase): 20% |
